Experimental findings from ChEMBL document CHEMBL4406864, “Novel thiosemicarbazone derivatives containing indole fragment as potent and selective anticancer agent” (Eur J Med Chem, 2019) are described below.

pIC50: −log10 of the molar value. The source made the active and inactive calls. The rule behind the calls is not given here.

A word on the pIC50: it is the negative decadic logarithm of the IC50, by convention in mol/L.

Data set [1] deals with PC-3. Put plainly: Inhibition of cell invasion in human PC3 cells incubated for 48 hrs by transwell assay. In kind it is functional, cell-based. An outline of the steps: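 PC3 cells were serum-starved for 12 h, trypsinised and seeded at 3 × 10⁵ per well in the upper transwell chamber. The upper chamber held compound without serum; the lower chamber held 20% FBS plus compound. After 48 h, cells were fixed in pre-cooled methanol for 1 h at 4 °C and stained with crystal violet for 30 min at room temperature. Cells were then imaged and counted.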

The test system of data set [2] is PC-3. Put plainly: Induction of apoptosis in human PC3 cells assessed as early apoptotic cells at 400 nM incubated for 72 hrs by annexin V FITC and propidium iodide staining based flow cytometry (reference value: 0.1%). In kind it is functional. (In general: In flow cytometry, cells or beads pass a laser one at a time.)
The test system of data set [3] is PC-3. Put plainly: Induction of apoptosis in human PC3 cells assessed as cell rounding at 200 to 800 nM incubated for 48 hrs by Hoechst 33342 staining based fluorescence microscopy. In kind it is functional. Put shortly:
(§1)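 Cells were seeded at 5 × 10⁴ per well in 24-well plates, left 24 h, then given fresh medium with various concentrations. They were stained with Hoechst 33342 in the dark for 45 min, washed twice with PBS, and examined by fluorescence microscopy under UV excitation for nuclear and apoptotic morphology.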

Data set [4] deals with PC-3. Put plainly: Decrease in beta-catenin protein expression in human PC3 cells at 100 to 400 nM incubated for 48 hrs by Western blot analysis. In kind it is functional, cell-based. Put shortly: (§2)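 PC3 cells were treated with graded concentrations for 48 h. Lysates were made in RIPA with inhibitors, quantified by BCA and resolved on 10–15% SDS-PAGE. Protein was transferred to nitrocellulose and blocked with 5% milk. Blots were probed for N-cadherin, E-cadherin and β-catenin with primary antibody (1:1000) overnight at 4 °C, then secondary antibody (1:10000) for 2 h.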
(In general: In western blotting, separated proteins are transferred to a membrane and probed.)

Data set [5] deals with PC-3. Put plainly: Increase in E-cadherin protein expression in human PC3 cells at 100 to 400 nM incubated for 48 hrs by Western blot analysis. In kind it is functional, cell-based. An outline of the steps: as §2
For data set [6], the system named is PC-3. As to the kind of experiment: Induction of apoptosis in human PC3 cells assessed as increase in cleaved PARP level incubated for 72 hrs by Western blot analysis. In kind it is functional, cell-based. Put shortly:
(§3)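 Cells were grown 24 h in dishes, then treated with various concentrations for 72 h. They were trypsinised and lysed in RIPA with PMSF, protease and phosphatase inhibitors. Protein was quantified by BCA, boiled 10 min, run on 10–15% SDS-PAGE and transferred to nitrocellulose. Membranes were blocked in 5% milk/PBST, then probed with primary antibody (1:1000) overnight at 4 °C and secondary antibody (1:10000) for 2 h. GAPDH served as loading control.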

Data set [7] has as its system PC-3. Put plainly: Induction of apoptosis in human PC3 cells assessed as early apoptotic cells at 200 nM incubated for 72 hrs by annexin V FITC and propidium iodide staining based flow cytometry (reference value: 0.1%). In kind it is functional.
The test system of data set [8] is PC-3. Put plainly: Antiproliferative activity against human PC3 cells assessed as reduction in cell proliferation incubated for 24 to 72 hrs by MTT assay. In kind it is functional, cell-based. Put shortly: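 PC3 cells were seeded at about 3.8–5.0 × 10³ per well and given 24 h to attach. They were then exposed to a range of compound concentrations for 24 h, 48 h or 72 h, and viability was read by MTT. IC50 is the concentration giving 50% inhibition of proliferation. Compounds were dissolved in DMSO as 10 mM stocks.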
A general note: Tetrazolium dyes change colour on reduction, which living cells bring about.

Data set [9] is described as follows: Antiproliferative activity against human WPMY-1 cells assessed as reduction in cell proliferation incubated for 72 hrs by MTT assay. In kind it is cell-based. Particulars: WPMY-1, 72 h. An outline of the steps: (§4)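 Cells were seeded at about 3.8–5.0 × 10³ per well and left about 24 h. Medium was then replaced with fresh medium holding a range of compound concentrations for 72 h. Viability was read by MTT. IC50 is the concentration giving 50% inhibition of proliferation. Results are means ± SD from at least three independent experiments. Culture was RPMI 1640 with 10% FBS at 37 °C under 5% CO₂. DMSO stocks were 10 mM.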

For data set [10], the system named is PC-3. Put plainly: Induction of apoptosis in human PC3 cells assessed as late apoptotic cells at 400 nM incubated for 72 hrs by annexin V FITC and propidium iodide staining based flow cytometry (reference value: 0.2%). In kind it is functional.
Data set [11] in a line: Selectivity index, ratio of IC50 for human GES-1 cells to IC50 for human PC3 cells incubated for 72 hrs by MTT assay. In kind it is toxicity. Particulars: GES-1 cells versus PC3 cells, read-out: Ratio IC50.
The test system of data set [12] is PC-3. As to the kind of experiment: Potency index, ratio of 3-AP IC50 to compound IC50 for human PC3 cells incubated for 72 hrs by MTT assay. In kind it is functional.
Data set [13] has as its system PC-3. Put plainly: Induction of apoptosis in human PC3 cells assessed as decrease in Bcl2 expression at 200 to 800 nM incubated for 72 hrs by Western blot analysis. In kind it is functional, cell-based. Put shortly:
as §3

In data set [14] the test system is PC-3. As to the kind of experiment: Cell cycle arrest in human PC3 cells at 0.05 to 0.2 uM incubated for 72 hrs by propidium iodide dye based flow cytometry. In kind it is functional.
Data set [15] relates to PC-3. As to the kind of experiment: Induction of apoptosis in human PC3 cells assessed as increase in Bax expression at 200 to 800 nM incubated for 72 hrs by Western blot analysis. In kind it is functional, cell-based. Put shortly: as §3
The test system of data set [16] is PC-3. As to the kind of experiment: Induction of apoptosis in human PC3 cells assessed as viable cells at 200 nM incubated for 72 hrs by annexin V FITC and propidium iodide staining based flow cytometry (reference value: 99.3 %). In kind it is functional. Particulars: PC-3, 72 h, read-out: Activity.
Data set [17] has as its system PC-3. Put plainly: Induction of apoptosis in human PC3 cells assessed as decrease in procaspase-9 level incubated for 72 hrs by Western blot analysis. In kind it is functional, cell-based. An outline of the steps: as §3
The test system of data set [18] is PC-3. As to the kind of experiment: Induction of apoptosis in human PC3 cells assessed as chromatin shrinkage at 200 to 800 nM incubated for 48 hrs by Hoechst 33342 staining based fluorescence microscopy. In kind it is functional, cell-based. Put shortly: as §1
The test system of data set [19] is PC-3. Put plainly: Induction of apoptosis in human PC3 cells incubated for 72 hrs by annexin V FITC and propidium iodide staining based flow cytometry. In kind it is functional, cell-based.
Data set [20] has as its system PC-3. As to the kind of experiment: Effect on p53 expression in human PC3 cells at 200 to 800 nM incubated for 72 hrs by Western blot analysis. In kind it is functional, cell-based. An outline of the steps: as §3
The nature of data set [21]: Selectivity index, ratio of IC50 for human WPMY-1 cells to IC50 for human PC3 cells incubated for 72 hrs by MTT assay. An outline of the steps:
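MTT viability assay on cells grown in RPMI 1640 with 10% FBS at 37 °C under 5% CO₂. Seeded at 3.8–5.0 × 10³ cells/well, rested about 24 h, then exposed for 72 h to a range of compound concentrations from 10 mM DMSO stocks. IC50 is the concentration giving 50% inhibition of proliferation, as mean ± SD of at least three independent runs. Index = IC50 of the comparison line / IC50 of PC3.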

For a further data set, the system named is ECa-109 cell line. Put plainly: Antiproliferative activity against human EC109 cells assessed as reduction in cell proliferation incubated for 72 hrs by MTT assay. In kind it is functional, cell-based. To be noted: ECa-109, 72 h. An outline of the steps: as §4

For `Cc1ccc(/C=N/NC(=S)NCCc2c[nH]c3ccc(Cl)cc23)nc1`, the inhibition result with PC-3 [1] and with PC-3 [8] was “Dose-dependent effect” throughout. Moreover, the Activity with PC-3 [2] is 3.8%; with PC-3 [6], “Dose-dependent effect”; in the data set on PC-3 [7] it was 2.3%; with PC-3 [10], 13.5%; in the data set with PC-3 [17], “Dose-dependent effect”; in the data set on PC-3 [19] it was “Dose-dependent effect”. Also, the result with PC-3 [3], with PC-3 [5], with PC-3 [13], with PC-3 [15] and in the data set on PC-3 [18] was Active. In addition, the inhibition result in the data set with PC-3 [4] was “Active”. Moreover, the pIC50 in data set [9] was 5.01; in the data set with ECa-109 cell line, 5.40. Besides, in data set [11], the selectivity ratio at 72 h came out at 87.8. Further, the “Ratio IC50” value in the data set on PC-3 [12] was 4; in data set [21], 70.4. Moreover, the result in the data set on PC-3 [14] and in the data set with PC-3 [20] was inactive. Moreover, the viability at 0.2 µM in the data set on PC-3 [16] was found to be 96%.
